Test results: ChEMBL document CHEMBL3286210, “Discovery of 3-aryl-3-ethoxypropanoic acids as orally active GPR40 agonists” (Bioorg Med Chem Lett, 2014)
Active and inactive are the calls of the source. No cut-off for these calls is given here.

Experiments:
[1] = biological target: Free fatty acid receptor 1 (Homo sapiens, UniProt O14842); experiment: Agonist activity at human GPR40 expressed in CHO cells by calcium flux assay; assay type: functional, cell-based
In short: (§1)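 Intracellular calcium flux read in CHO cells transfected with GPR40; values are means of two or three independent experiments.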

[2] = biological target: Free fatty acid receptor 1 (Rattus norvegicus, UniProt Q8K3T4); experiment: Agonist activity at rat GPR40 expressed in CHO cells by calcium flux assay; assay type: functional, cell-based; in short: as §1
[3] = Lipophilicity, log D of the compound at pH 7.4; assay type: physicochemical; conditions: buffer
Homo sapiens = species on record: Homo sapiens; experiment: Inhibition of mitochondrial respiratory chain complex 1 (unknown origin) at 100 uM
In short: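 Compound tested at 100 μM. Read-out is percent inhibition of mitochondrial respiratory chain complex 1.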

[4] = Clearance in F344 rat at 2 mg/kg, iv; assay type: ADME, organism-based; set-up: dose 2 mg/kg, route intravenous; conditions: in vivo
In short: (§2)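 F344 rats, single iv dose of 2 mg/kg, plasma pharmacokinetic parameters determined.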

[5] = Volume of distribution at steady state in F344 rat at 2 mg/kg, iv; assay type: ADME, organism-based; set-up: dose 2 mg/kg, route intravenous; conditions: in vivo, read-out: Vdss; in short: as §2
[6] = Half life in F344 rat at 2 mg/kg, iv; assay type: ADME, organism-based; set-up: dose 2 mg/kg, route intravenous; conditions: in vivo; in short: as §2
[7] = Cmax in F344 rat at 3 mg/kg, po; assay type: ADME, organism-based; set-up: dose 3 mg/kg, route oral; conditions: in vivo
In short: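 F344 rats, single oral dose of 3 mg/kg, plasma pharmacokinetic parameters determined.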

[8] = AUC in F344 rat at 3 mg/kg, po; assay type: ADME, organism-based; set-up: dose 3 mg/kg, route oral; conditions: plasma
[9] = Oral bioavailability in F344 rat at 3 mg/kg; assay type: ADME, organism-based; conditions: in vivo
In short: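 F344 rats. Bioavailability from an iv dose of 2 mg/kg paired with an oral dose of 3 mg/kg.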

MIN6 = experiment: Insulinotropic effect in mouse MIN6 cells in presence of 25 mM glucose; assay type: functional, cell-based
In short: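 MIN6 mouse insulinoma cells exposed to compound from 0.001 to 10 µM with 25 mM glucose; insulin secreted into medium measured; mean ± S.E. of 4 wells.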

Rattus norvegicus [10] = experiment: Antidiabetic activity in po dosed diabetic Zucker fatty rat model assessed as reduction of blood glucose level administered 30 mins prior to glucose challenge by oral glucose tolerance test; assay type: functional, organism-based
In short: (§3)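 Nine-week-old Zucker fatty rats fasted overnight; vehicle or compound given orally (1–10 mg/kg) 30 min before oral glucose load of 2 g/kg; blood sampled for plasma glucose and insulin; mean ± S.E., n = 6.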

Rattus norvegicus [11] = experiment: Antidiabetic activity in diabetic Zucker fatty rat model assessed as reduction of blood glucose level at 3 mg/kg, po administered 30 mins prior to glucose challenge by oral glucose tolerance test relative to sitagliptin; assay type: functional
Rattus norvegicus [12] = experiment: Antidiabetic activity in diabetic Zucker fatty rat model assessed as increase in insulin level measured during OGTT at 1 to 10 mg/kg, po administered 30 mins prior to glucose challenge; assay type: functional, organism-based; in short: as §3
[13] = Cmax in diabetic Zucker fatty rat model measured during OGTT at 1 mg/kg, po administered 30 mins prior to glucose challenge; assay type: ADME, organism-based; set-up: dose 1 mg/kg, route oral; conditions: in vivo
In short: (§4)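 Plasma exposure (Cmax, AUC) measured during OGTT in overnight-fasted Zucker fatty rats dosed orally 30 min before a 2 g/kg glucose challenge.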

[14] = Cmax in diabetic Zucker fatty rat model measured during OGTT at 3 mg/kg, po administered 30 mins prior to glucose challenge; assay type: ADME, organism-based; set-up: dose 3 mg/kg, route oral; conditions: in vivo; in short: as §4
[15] = Cmax in diabetic Zucker fatty rat model measured during OGTT at 10 mg/kg, po administered 30 mins prior to glucose challenge; assay type: ADME, organism-based; set-up: dose 10 mg/kg, route oral; conditions: in vivo; in short: as §4
[16] = AUC in diabetic Zucker fatty rat model measured during OGTT at 1 mg/kg, po administered 30 mins prior to glucose challenge; assay type: ADME, organism-based; set-up: dose 1 mg/kg, route oral; conditions: in vivo
In short: (§5)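 9-week-old Zucker fatty rats were fasted overnight and given vehicle or compound orally 30 min before an oral glucose tolerance test with a 2 g/kg glucose challenge. Blood was sampled during the OGTT, and plasma exposure was reported as Cmax (µg/ml) and AUC (µg h/ml).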

[17] = AUC in diabetic Zucker fatty rat model measured during OGTT at 3 mg/kg, po administered 30 mins prior to glucose challenge; assay type: ADME, organism-based; set-up: dose 3 mg/kg, route oral; conditions: in vivo; in short: as §5
[18] = AUC in diabetic Zucker fatty rat model measured during OGTT at 10 mg/kg, po administered 30 mins prior to glucose challenge; assay type: ADME, organism-based; set-up: dose 10 mg/kg, route oral; conditions: in vivo; in short: as §5
[19] = Oral bioavailability in F344 rat; assay type: ADME, organism-based; conditions: in vivo
In short: (§6)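 F344 rats; single dose given iv at 10 mg/kg or orally at 10 mg/kg (some compounds iv 2 mg/kg and po 3 mg/kg); plasma drug levels used to derive pharmacokinetic parameters.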

[20] = Clearance in F344 rat at 10 mg/kg, iv; assay type: ADME, organism-based; set-up: dose 10 mg/kg, route intravenous; conditions: in vivo; in short: as §6
[21] = Volume of distribution at steady state in F344 rat at 10 mg/kg, iv; assay type: ADME, organism-based; set-up: dose 10 mg/kg, route intravenous; conditions: in vivo, read-out: Vdss; in short: as §6
[22] = Half life in F344 rat at 10 mg/kg, iv; assay type: ADME, organism-based; set-up: dose 10 mg/kg, route intravenous; conditions: in vivo; in short: as §6
[23] = Cmax in F344 rat at 10 mg/kg, po; assay type: ADME, organism-based; set-up: dose 10 mg/kg, route oral; conditions: in vivo; in short: as §6
[24] = AUC in F344 rat at 10 mg/kg, po; assay type: ADME, organism-based; set-up: dose 10 mg/kg, route oral; conditions: plasma; in short: as §6
[25] = Oral bioavailability in F344 rat at 10 mg/kg; assay type: ADME, organism-based; conditions: in vivo; in short: as §6
Rattus norvegicus [26] = experiment: Antidiabetic activity in diabetic Zucker fatty rat model assessed as reduction of blood glucose level at 10 mg/kg, po administered 30 mins prior to glucose challenge by oral glucose tolerance test; assay type: functional, organism-based; set-up: dose 10 mg/kg; in short: as §3

Chain of Free fatty acid receptor 1 (Homo sapiens, UniProt O14842) (O14842 whole entry): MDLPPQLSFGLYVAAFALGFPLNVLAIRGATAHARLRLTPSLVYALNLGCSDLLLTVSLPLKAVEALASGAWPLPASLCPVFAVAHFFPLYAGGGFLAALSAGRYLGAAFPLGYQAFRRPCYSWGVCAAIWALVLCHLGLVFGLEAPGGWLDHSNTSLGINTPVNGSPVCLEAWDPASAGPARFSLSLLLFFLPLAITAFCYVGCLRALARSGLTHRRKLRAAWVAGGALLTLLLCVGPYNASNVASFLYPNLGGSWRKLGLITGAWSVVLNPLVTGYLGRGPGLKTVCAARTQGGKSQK
Chain of Free fatty acid receptor 1 (Rattus norvegicus, UniProt Q8K3T4) (Q8K3T4 whole entry): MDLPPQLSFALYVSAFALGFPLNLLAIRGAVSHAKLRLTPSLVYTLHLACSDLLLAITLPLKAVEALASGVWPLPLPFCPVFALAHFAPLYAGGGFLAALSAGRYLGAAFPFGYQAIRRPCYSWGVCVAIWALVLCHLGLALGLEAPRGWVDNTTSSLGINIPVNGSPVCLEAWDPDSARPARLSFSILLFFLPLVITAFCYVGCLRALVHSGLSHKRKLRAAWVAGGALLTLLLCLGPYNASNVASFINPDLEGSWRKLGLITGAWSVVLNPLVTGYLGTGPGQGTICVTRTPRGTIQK

Compound | EC50 [1] | EC50 [2] | logD [3] | also measured
COC(Cc1ccc(OCc2cccc(-c3c(C)cccc3C)c2)nc1)C(=O)O (configuration not stated) | 120 nM | > 10000 nM |  | 
CCOC(CC(=O)O)c1ccc(OCc2ccccc2C)cc1 (configuration not stated) | 20 nM | 79 nM | 1.2 | inhibition (Homo sapiens): 6%; clearance [4]: 6.17 mL/min/kg; Vd [5]: 0.16 L/kg; half-life [6]: 22.2 min; Cmax [7]: 3300 ng/mL; AUC [8]: 5300 ng·h/mL; bioavailability [9]: 64%; Activity (MIN6): Dose-dependent effect; Activity (Rattus norvegicus [10]): Dose-dependent effect; fold change (FC) (Rattus norvegicus [11]): 3; Activity (Rattus norvegicus [12]): Active; Cmax [13]: 4100 ng/mL; Cmax [14]: 14000 ng/mL; Cmax [15]: 51000 ng/mL; AUC at 0.5 h [16]: 4800 ng·h/mL; AUC at 0.5 h [17]: 19000 ng·h/mL; AUC at 0.5 h [18]: 78000 ng·h/mL
CCOC(CC(=O)O)c1ccc(OCc2cccc(C)c2)cc1 (configuration not stated) | 35 nM | 78 nM |  | 
Cc1cccc(C)c1-c1cccc(COc2ccc(CC(C)C(=O)O)cn2)c1 (configuration not stated) | 65 nM | 2100 nM |  | 
Cc1cccc(C)c1-c1cccc(COc2cc3c(cn2)C(CC(=O)O)OC3)c1 (configuration not stated) | 49 nM | 190 nM |  | 
Cc1cccc(C)c1-c1cccc(COc2ccc(CCC(=O)O)cn2)c1 | 3.5 nM | 38 nM | 3 | clearance [20]: 20 mL/min/kg; Vd [21]: 0.22 L/kg; half-life [22]: 14.4 min; Cmax [23]: 3500 ng/mL; AUC [24]: 2000 ng·h/mL; bioavailability [25]: 24%
N[C@@H](CC(=O)N1CCn2c(nnc2C(F)(F)F)C1)Cc1cc(F)c(F)cc1F |  |  |  | Activity (Rattus norvegicus [26]): Active
Cc1cccc(C)c1-c1cccc(COc2ncc(CCC(=O)O)cn2)c1 | 130 nM | 1400 nM | 2 | 
CCOC(CC(=O)O)c1ccc(OCc2ccc(C)cc2)cc1 (configuration not stated) | 370 nM | 290 nM |  | 
Cc1cccc(C)c1-c1cccc(COc2cnc(CCC(=O)O)cn2)c1 | 3.8 nM | 16 nM | 2.5 | 
Cc1cccc(C)c1-c1cccc(COc2ccc(CCC(=O)O)nc2)c1 | 71 nM | 210 nM | 2.4 | 
Cc1cccc(C)c1-c1cccc(COc2ccc(C(C)CC(=O)O)cn2)c1 (configuration not stated) | 10 nM | 320 nM | 3.3 | inhibition (Homo sapiens): 39%
Cc1cc(CCC(=O)O)cnc1OCc1cccc(-c2c(C)cccc2C)c1 | 2500 nM | 9100 nM |  | 
O=C(O)CCc1ccc(NCc2cccc(Oc3ccccc3)c2)cc1 [GW9508] | 13 nM | 99 nM |  | 
Cc1cccc(C)c1-c1cccc(COc2ncc(CCC(=O)O)s2)c1 | 65 nM | 540 nM |  | 
Cc1cccc(C)c1-c1cccc(COc2ccc(CCC(=O)O)nn2)c1 | 420 nM | 310 nM |  | 
Cc1cccc(C)c1-c1cccc(COc2ccc(CCC(=O)O)s2)c1 | 52 nM | 840 nM | > 2.4 | 

Now from value to compound, other results behind:

EC50 [1] | EC50 [2] | logD [3] | Compound | also measured
18 nM | 96 nM |  | Cc1cccc(C)c1-c1cccc(COc2ccc(C(F)CC(=O)O)cn2)c1 (configuration not stated) | inhibition (Homo sapiens): 91%
6.7 nM | 18 nM | > 3.3 | Cc1cccc(C)c1-c1cccc(COc2ccc(CCC(=O)O)cc2)c1 | inhibition (Homo sapiens): 58%; bioavailability [19]: 0.9%
81 nM | 1100 nM |  | Cc1cccc(C)c1-c1cccc(COc2ccc(CCC(=O)O)c(C)n2)c1 | 
8.6 nM | 250 nM |  | Cc1cccc(C)c1-c1cccc(COc2ccc(CC(F)C(=O)O)cn2)c1 (configuration not stated) | inhibition (Homo sapiens): 58%
9.3 nM | 130 nM |  | Cc1cc(OCc2cccc(-c3c(C)cccc3C)c2)ncc1CCC(=O)O | 
14 nM | 130 nM | 2.8 | CCOC(CC(=O)O)c1ccc(OCc2cccc(-c3c(C)cccc3C)c2)nc1 (configuration not stated) | inhibition (Homo sapiens): 66%
230 nM | 760 nM | 0.7 | CCOC(CC(=O)O)c1ccc(OCc2ccccc2)nc1 (configuration not stated) | inhibition (Homo sapiens): 1%
